Compound activity deposited in PubChem BioAssay by Sanford-Burnham Center for Chemical Genomics.
SENP1 FRET inh: human SENP1 catalytic domain inhibitors, primary screen, biochemical, FRET, uHTS; Sentrin-specific protease 1 (Homo sapiens), Q9P0U3; recombinant SENP1 catalytic domain, CyPet-SUMO1-YPet FRET cleavage; inhibition, % at 10 µM; hit rate 0.21% among 360,000; AID 624204, 2012;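 active = inhibition at least 30% at 10 µM, raw YFP signal under a set limit, fluorescence ratio 0.5 to 1.5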
Target sequence (Q9P0U3 419-644 limits assumed): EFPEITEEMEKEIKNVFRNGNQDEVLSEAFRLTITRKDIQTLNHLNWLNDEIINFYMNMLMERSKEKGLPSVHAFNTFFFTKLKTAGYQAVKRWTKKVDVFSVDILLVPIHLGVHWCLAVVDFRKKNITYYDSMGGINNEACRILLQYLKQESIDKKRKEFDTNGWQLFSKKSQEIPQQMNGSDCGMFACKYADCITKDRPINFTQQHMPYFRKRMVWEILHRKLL
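Material: hSENP1 catalytic domain, recombinant; medium: Tris pH 8 with BME, BSA, NP40 and catalase; compound: single concentration of 10 µM compound, 0.5% DMSO final; technique: FRET read of cyan and yellow fluorescence; timing: 50 min enzyme reaction, room temperature, light-protected; reagent: SFCypet-SUMO1-SFYpet substrate at 25 nM; control set: no-enzyme low, enzyme-DMSO high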
GRIN3A LBD mod: binders of NR3A ligand-binding domain, primary screen, biophysical, differential scanning fluorimetry, uHTS | Glutamate receptor ionotropic, NMDA 3A (GRIN3A) ligand-binding domain | NR3A LBD differential scanning fluorimetry, Tm shift; 0% = protein alone, 100% = glycine-bound protein | Tm shift relative to glycine control, % at 25 µM | hit rate 2.5% among 340,000;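 active = melting temperature shift of at least 10% of the positive control shift, at one fixed dose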
MPTP block: mitochondrial permeability transition pore inhibitors, primary screen, biochemical, isolated mouse mitochondria, absorbance | AID 602449, 2012 | inhibition, % at 10 µM | hit rate 1.4% among 360,000 | Ca2+ swelling absorbance, 30 min;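 active = inhibition of 50% or more, scaled per plate between neutral and stimulator controls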
EBI2 block: EBI2 receptor antagonists, beta-arrestin recruitment, primary screen, cell-based, luminescence, 7a,25-OHC stimulation, uHTS | AID 651636, 2012 | G-protein coupled receptor 183 (Homo sapiens), P32249 | hit rate 0.81% among 360,000 | 7a,25-OHC stimulated | inhibition, % at 5 µM; in the data active = inhibition above about 38%;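 also: enzyme fragment complementation signal reports receptor beta-arrestin coupling in cells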
Target sequence (P32249 whole entry, looked up, the tested form may be a part): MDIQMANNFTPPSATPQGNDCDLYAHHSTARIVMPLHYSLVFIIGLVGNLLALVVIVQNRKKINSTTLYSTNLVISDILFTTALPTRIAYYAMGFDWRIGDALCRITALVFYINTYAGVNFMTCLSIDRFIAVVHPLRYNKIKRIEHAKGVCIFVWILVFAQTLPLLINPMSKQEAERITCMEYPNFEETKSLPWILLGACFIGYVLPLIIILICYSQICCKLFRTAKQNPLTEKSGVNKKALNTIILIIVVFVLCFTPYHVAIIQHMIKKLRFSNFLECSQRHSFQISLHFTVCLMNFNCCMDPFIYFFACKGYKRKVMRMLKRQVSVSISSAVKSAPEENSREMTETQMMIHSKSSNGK
Large screens that a line does not name were inactive; ! = not active in a repeat. The list is not random: actives were taken first. Their share in the collection is about 4.4%.

COc1ccc(C(=O)Nc2ccc(OCc3ccccc3)cc2)cc1[N+](=O)[O-]	GRIN3A LBD mod 34
CCOC(=O)NC(=O)/C(N=Nc1ccc(C(F)(F)F)cc1)=C(\C)O	GRIN3A LBD mod 154
Clc1ccc(C2=C3CCCCn4c(-c5ccccc5)c[n+](c43)C2)cc1	none
COc1cccc(C(=O)COc2ccc(NC(=O)c3ccccc3)cc2)c1	GRIN3A LBD mod 11
CCCN1C(=O)/C(=C/c2ccc(C)o2)SC1=Nc1ccc(OCC)cc1	none
CCSc1nnc(NC(=O)C2CSC3(C)CCC(=O)N23)s1 (stereo not drawn)	none
CCOc1cc(/C=C2/C(=O)ON=C2C)ccc1O	none
O=C(NC(c1ccccc1)c1c(O)ccc2ccccc12)c1ccccc1Cl (stereo not drawn)	GRIN3A LBD mod 11
COc1ccc(CCC(=O)OCC(=O)c2ccc(C)cc2)cc1	GRIN3A LBD mod 56.3
CCOC(=O)C1=C(COC(=O)[C@@H](NC(=O)c2cccc(C)c2)C(C)C)NC(=O)NC1C (stereo partly drawn)	none
Cc1nc(-c2ccccc2)nc2sc(C(=O)c3ccc(F)cc3)c(N)c12	GRIN3A LBD mod 15
CC(C)CC(=O)NC(Nc1ccccc1F)C(Cl)(Cl)Cl (stereo not drawn)	none
Oc1ccc(/C=C/c2ccc3cccc(O)c3n2)cc1Br	GRIN3A LBD mod 30
CC(=O)Nc1ccc2nc(-c3ccncc3)[nH]c2c1	none
O=C1c2ccccc2C(=O)c2cc(N3CCCCC3)ccc21	SENP1 FRET inh 95, GRIN3A LBD mod 38
O=[N+]([O-])c1cccc(/C=C/c2nc(C=Nc3ccc4ccccc4c3)c(O)o2)c1	GRIN3A LBD mod 11
CCOc1ccc2oc(C(=O)N3CCN(Cc4ccccc4)CC3)c(C)c2c1	EBI2 block 44
N#Cc1c(-c2ccccc2)nc(-c2ccccc2)nc1N1CCOCC1	none
CCOc1ccc2nc(N/C(N)=N/C(=S)Nc3ccc(C)c(C)c3)nc(C)c2c1	GRIN3A LBD mod 20
CCOC(=O)c1c(N)sc(C(=O)N(C)C)c1C	GRIN3A LBD mod 11
O=C(O)COn1c(-c2ccccc2)nc2ccc([N+](=O)[O-])cc21	none
O=C(CCNc1ccc(Br)cc1)c1cccc([N+](=O)[O-])c1	none
CCCCCn1c(N)c(-c2nc3ccccc3o2)c2c([N+](=O)[O-])nn(C)c(=O)c21	none
CCCCS(=O)(=O)/C=C\C1C2C=CC(C2)C1S(=O)(=O)CCCC (stereo not drawn)	none
O=C(COC(=O)c1cn(-c2ccccc2)nc1-c1ccc(F)cc1)Nc1ncc(Cl)cc1Cl	none
O=[N+]([O-])c1ccc(Oc2ccc(-c3cnc4ccccc4n3)cc2[N+](=O)[O-])cc1	none
COc1ccc(-c2csc(NC(=O)CSc3ccc(Br)cc3)n2)c(OC)c1	GRIN3A LBD mod 12.1
CC(C)CC(=O)NC(c1ccccc1)c1c(O)ccc2ccccc12 (stereo not drawn)	none
O=C(c1ccccc1)N1CCN=C1SCc1ccc([N+](=O)[O-])cc1	GRIN3A LBD mod 24
CCN1C(=O)/C(=C\C(=O)c2cccs2)c2cc(Br)ccc21	GRIN3A LBD mod 32
COc1ccc(C)cc1Nc1n[n+](-c2ccccc2)c(-c2cc(OC)c(OC)cc2Br)s1	none
CC/C(=N\Nc1ccc([N+](=O)[O-])cc1[N+](=O)[O-])c1ccc(O)cc1	GRIN3A LBD mod 18
N#C/C(=C(/O)CSc1ccccn1)c1nc2ccccc2s1	none
COc1ccc(/C=N/NS(=O)(=O)c2ccc(C)cc2)cc1OC(=O)c1ccccc1	GRIN3A LBD mod 10
O=C(O)c1ccc(N=Nc2c(O)ccc3ncccc23)cc1	GRIN3A LBD mod 11.8
CCOc1ccc(C(=O)/C=C/c2cn(CN3CCN(C)CC3)c3ccccc23)cc1	GRIN3A LBD mod 32
O=C(Cc1ccsc1)NCC(=O)Nc1ccccc1Br	none
CCN1CCN(CCOc2ccc(Cl)cc2)CC1	none
COc1ccc(NC(=O)Nc2nnc(-c3ccncc3)s2)cc1	GRIN3A LBD mod 11
CCOc1ccc2oc(C(=O)O)c(C)c2c1	none
O=[N+]([O-])c1ccc(SCCc2ccccn2)cc1	none
COc1cc(NC(=O)c2cc3ccccc3cc2OC)ccc1NC(=O)c1cccs1	GRIN3A LBD mod 21
COc1cc(/C=C2\SC(=S)N(NC(=O)c3cccnc3)C2=O)ccc1O	SENP1 FRET inh 49
Cc1ccc(CNC(=O)C(=O)NCC2OCCN2C(=O)c2cccs2)cc1 (stereo not drawn)	GRIN3A LBD mod 14.7
CCCc1nn(C)c(C(=O)Nc2cccc(CC)c2)c1Cl	GRIN3A LBD mod 12
O=C(CN1C(=O)S/C(=C\C=C\c2ccccc2)C1=O)Nc1cccc(O)c1	GRIN3A LBD mod 27
Cc1ccc(NC(=O)C(OC(=O)c2ccc(NC(N)=O)cc2)c2ccccc2)cc1Cl (stereo not drawn)	GRIN3A LBD mod 26
Cc1ccc(S(=O)(=O)N2C[C@H]3C(=O)C[C@@H](c4ccccc4)N(S(=O)(=O)c4ccc(C)cc4)[C@H]3C[C@H]2c2cccs2)cc1	none (no result: GRIN3A LBD mod)
O=C(Nc1ccc(-c2nc3ccc(NC(=O)c4cccs4)cc3[nH]2)cc1)c1cccs1	GRIN3A LBD mod 30.4
CCn1c(SCC(=O)Nc2ccc(C(C)=O)cc2)nc2c([nH]c3ccccc32)c1=O	GRIN3A LBD mod 13.8
Cc1cccc(NC(=O)CSc2nnc(NC(=O)C3CCC3)s2)c1	GRIN3A LBD mod 18
CC(=O)Nc1ccc(S(=O)(=O)N2CCC(c3nc4ccc(C)cc4[nH]3)CC2)cc1	none
Nc1c(S(=O)(=O)c2cccs2)c2nc3ccccc3nc2n1/N=C/c1cccc(O)c1	GRIN3A LBD mod 28.2, EBI2 block 57.9
Cc1ccc(CNC(=O)c2ccc3c(=O)n(CC4CCCO4)c(=S)[nH]c3c2)cc1 (stereo not drawn)	none
OC[C@@H]1[C@@H](c2ccccc2)C(c2cccc(Cl)c2)=NN1c1ccccc1	GRIN3A LBD mod 26
O=C(Nc1cccc(C(=O)O)c1)Nc1ccc2c(c1)OCO2	GRIN3A LBD mod 24.3
CCC1(C)Cc2ccccc2C(Nc2c(C)n(C)n(-c3ccccc3)c2=O)=N1 (stereo not drawn)	none
CC(C(=O)Nc1ccccc1Sc1ccccc1)N(c1ccccc1)S(C)(=O)=O (stereo not drawn)	none
CN1CCN(CC(=O)Nc2nc(-c3ccccc3)cs2)CC1	GRIN3A LBD mod 13.1
Cn1cnnc1SCC(=O)NC(=O)NCc1ccccc1	none
O=[N+]([O-])c1ccc2nc(NN=Cc3ccc(O)cc3)sc2c1	GRIN3A LBD mod 23.1
COC(=O)CNc1nc(C2CC2)nc2c1nnn2Cc1ccccc1Cl	none
COc1ccc(NC(=O)c2ccc(NS(=O)(=O)c3c(C)noc3C)cc2)cc1OC	none
Cc1cccc(N2C(=O)N3[C@H](c4ccc(Cl)cc4)[C@@H]4C(=O)N(C5CCCCC5)C(=O)[C@@H]4[C@]3(Cc3ccc(Cl)cc3)C2=O)c1	GRIN3A LBD mod 21.1
CCOc1ccc(N(CC(=O)NC2CCCC2)C(=O)c2ccc(C)s2)cc1	none
CCOc1ccc(/C=N/NC(=O)c2nnn(-c3nonc3N)c2COc2ccc(F)cc2)cc1	GRIN3A LBD mod 39
